In ChEMBL document CHEMBL4831487, “Fragment-based drug design targeting syntenin PDZ2 domain involved in exosomal release and tumour spread” (Eur J Med Chem, 2021):
Activity calls are given as the source filed them. The rule behind the calls is not given here.

Tests used:
[1] = molecular target: Syntenin-1/Syndecan-2 (Homo sapiens) (UniProt O00560+P34741); assay: Inhibition of recombinant human full-length GST-tagged syntenin-1/Syndecan-2 complex interaction expressed in Escherichia coli ER2566 at 400 uM measured after 16 hrs by HTRF assay
Outline: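 GST-syntenin-1 full length expressed in E. coli ER2566 (0.4 mM IPTG, overnight at 30 °C), purified on GSTrap; HTRF binding to syndecan-2. Compounds at 400 μM, single well, plates spun then incubated 16 h at 4°C. Excitation 337 nm, emission 665/620 ratio; % inhibition from DMSO-only max and no-protein min signals.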

Syntenin-1/Syndecan-2 [2] = molecular target: T1, Syntenin-1/Syndecan-2 (Homo sapiens, UniProt O00560); assay: Inhibition of recombinant human full-length GST-tagged syntenin-1/Syndecan-2 complex interaction expressed in Escherichia coli ER2566 measured after 16 hrs by HTRF assay
T1 sequence (O00560 whole entry): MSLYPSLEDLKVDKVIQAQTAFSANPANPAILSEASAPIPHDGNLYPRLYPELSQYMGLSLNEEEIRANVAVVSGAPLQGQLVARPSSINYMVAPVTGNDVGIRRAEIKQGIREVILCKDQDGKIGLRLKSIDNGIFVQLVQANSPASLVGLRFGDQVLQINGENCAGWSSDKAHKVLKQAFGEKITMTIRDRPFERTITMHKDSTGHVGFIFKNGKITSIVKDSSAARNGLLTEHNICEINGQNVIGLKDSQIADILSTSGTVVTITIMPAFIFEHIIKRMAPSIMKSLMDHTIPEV
T1 sequence (P34741 whole entry, further chain): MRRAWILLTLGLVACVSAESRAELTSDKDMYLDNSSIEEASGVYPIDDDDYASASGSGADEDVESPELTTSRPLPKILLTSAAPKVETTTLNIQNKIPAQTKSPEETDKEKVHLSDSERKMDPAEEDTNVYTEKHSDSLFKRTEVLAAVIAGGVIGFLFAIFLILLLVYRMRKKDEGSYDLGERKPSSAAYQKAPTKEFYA
Outline: (§1)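 HTRF assay of E. coli ER2566-expressed GST-syntenin-1 full length binding to syndecan-2; serial DMSO dilutions of compound in triplicate, 16 h at 4°C after spin. 665/620 nm ratio (excitation 337 nm) converted to % inhibition versus DMSO-only and no-protein controls to derive IC50; for line 4, buffer contained 0.01% NP40.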

MCF7 [3] = assay: Down regulation of flotillin-1 level in human MCF7 cells at 100 uM measured after 16 hrs by Western blot analysis; type: functional, cell-based
Outline: (§2)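 MCF-7 cells (DMEM-F12, 10% FCS, 37°C, 5% CO2) treated at 100 μM or DMSO 0.2% vehicle for 16 h in medium with 10% exosome-depleted FCS. Exosomes isolated from medium by sequential centrifugation at 4 °C (500 g, 10,000 g, 100,000 g pellet, PBS wash); loading normalized to parent cell number. SDS-PAGE western blot; mean signal relative to vehicle, N independent experiments, one-way ANOVA with Tukey posttest.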

MCF7 [4] = assay: Down regulation of syntenin-1 level in human MCF7 cells at 100 uM measured after 16 hrs by Western blot analysis; type: functional, cell-based; outline: as §2
Syntenin-1/Syndecan-2 [5] = molecular target: T1, Syntenin-1/Syndecan-2; assay: Inhibition of recombinant human full-length GST-tagged syntenin-1/Syndecan-2 complex interaction expressed in Escherichia coli ER2566 in presence of NP40 detergent measured after 16 hrs by HTRF assay; outline: as §1

| Structure (SMILES) | inhibition [1] [%] | IC50 (Syntenin-1/Syndecan-2 [2]) [µM] | also measured |
| --- | --- | --- | --- |
| CC(C)[C@H](NC(=O)CCOc1ccc(Cl)cc1)C(=O)O | 31 |  |  |
| CC(C)[C@H](NC(=O)CCSc1ccc(-c2cccc(O)c2)cc1)C(=O)O |  | > 200 |  |
| C[C@H](NC(=O)CCSc1ccc(Cl)cc1)C(=O)O | 56 |  |  |
| C[C@H](NC(=O)COc1ccccc1)C(=O)O | 0 |  |  |
| O=C(CCSc1ccccc1)N[C@@H](Cc1ccccc1)C(=O)O | 0 |  |  |
| CC(C)[C@H](NC(=O)CCOc1ccccc1)C(=O)O | 0 |  |  |
| CC(C)[C@H](NC(=O)CCSc1ccc(-c2cccc(S(N)(=O)=O)c2)cc1)C(=O)O |  | 78 |  |
| CC(C)[C@H](NC(=O)CCSc1ccc(Br)cc1)C(=O)O |  | 47 | Activity (MCF7 [3]): inactive; Activity (MCF7 [4]): Active; IC50 (Syntenin-1/Syndecan-2 [5]): 51 µM |
| C[C@H](NC(=O)CCSc1ccccc1)C(=O)O | 19 |  |  |
| C[C@H](NC(=O)CSc1ccc(Cl)cc1)C(=O)O | 25 |  |  |
| CC(C)[C@H](NC(=O)CCSc1ccccc1)C(=O)O | 76 |  |  |
| C[C@H](NC(=O)COc1ccc(Cl)cc1)C(=O)O | 0 |  |  |
| CC(=O)Nc1ccc(-c2ccc(SCCC(=O)N[C@H](C(=O)O)C(C)C)cc2)cn1 |  | 177 |  |
| CC(C)[C@H](NC(=O)CCSc1ccc(-c2ccc(CNC(=O)OC(C)(C)C)cc2)cc1)C(=O)O |  | 69 |  |
| C[C@H](NC(=O)CSc1ccccc1)C(=O)O | 0 |  |  |
| CC(C)[C@H](NC(=O)CCSc1ccc(Cl)cc1)C(=O)O | 94 | 33 | Activity (MCF7 [3]): inactive; Activity (MCF7 [4]): Active; IC50 (Syntenin-1/Syndecan-2 [5]): 45 µM |

| Structure (SMILES) | inhibition [1] [%] | IC50 (Syntenin-1/Syndecan-2 [2]) [µM] | also measured |
| --- | --- | --- | --- |
| O=C(CCSc1ccc(Cl)cc1)N[C@@H](Cc1ccccc1)C(=O)O | 0 |  |  |
| COCCOc1ccc(-c2ccc(SCCC(=O)N[C@H](C(=O)O)C(C)C)cc2)cn1 |  | 112 |  |
| CC(C)[C@H](NC(=O)CCSc1ccc(-c2cccc(CO)c2)cc1)C(=O)O |  | 96 |  |
| CC(C)[C@H](NC(=O)COc1ccccc1)C(=O)O | 7 |  |  |
| C[C@H](NC(=O)CCOc1ccc(Cl)cc1)C(=O)O | 6 |  |  |
| O=C(CCOc1ccccc1)N[C@@H](Cc1ccccc1)C(=O)O | 0 |  |  |
| CC(C)[C@H](NC(=O)CCCc1ccccc1)C(=O)O | 9 |  |  |
| CC(C)[C@H](NC(=O)COc1ccc(Cl)cc1)C(=O)O | 16 |  |  |
| CC(C)[C@H](NC(=O)CSc1ccccc1)C(=O)O | 20 |  |  |
| CC(C)[C@H](NC(=O)CCSc1ccc(-c2ccc(OS(C)(=O)=O)cc2)cc1)C(=O)O |  | 7.4 | IC50 (Syntenin-1/Syndecan-2 [5]): 204 µM |
| C[C@H](NC(=O)CCOc1ccccc1)C(=O)O | 11 |  |  |
| O=C(CCOc1ccc(Cl)cc1)N[C@@H](Cc1ccccc1)C(=O)O | 1 |  |  |
| CC(C)[C@H](NC(=O)CSc1ccc(Cl)cc1)C(=O)O | 56 |  | IC50 (Syntenin-1/Syndecan-2 [5]): 864 µM |
| CC(C)[C@H](NC(=O)CCSc1ccc(-c2ccc(CCC(=O)O)cc2)cc1)C(=O)O |  | > 200 |  |
| CC(C)[C@H](NC(=O)CCSc1ccc(-c2ccc(S(=O)(=O)N3CCCCC3)cc2)cc1)C(=O)O |  | > 200 |  |
